Compound activity deposited in PubChem BioAssay by several laboratories.
In the library only some 4.7% were active in any assay of this set; here they are far more common.
MPTP inh: inhibitors of mitochondrial permeability transition pore; isolated mouse mitochondria, Ca2+ swelling absorbance, 30 min; inhibition, % at 10 µM; 1.4% of 360,000 active;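 active = inhibition of 50% or more, scaled per plate between neutral and stimulator controls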;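 also: 0% = DMSO wells given calcium and 100% = 1 mM EGTA wells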
GRIN3A LBD mod: modulators (binders) of human NR3A ligand-binding domain; NR3A LBD differential scanning fluorimetry, Tm shift; 0% = protein alone, 100% = glycine-bound protein; Tm shift relative to glycine control, % at 25 µM; 2.5% of 340,000 active; AID 1259313;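 active = melting temperature shift of at least 10% of the positive control shift, at one fixed dose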
MT1-MMP act inh: blocks activation of human MT1-MMP | 0.061% of 360,000 active | P50281 | HT1080 RFP-PRO-GFP cells, GFP/RFP ratio fluorescence, overnight; percent of plate control window, DMSO zero | GFP/RFP ratio change, % at 20 µM;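 active = GFP/RFP ratio change of at least 30% with cell ATP level not reduced by more than half and red fluorescence within 50% of control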
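system = RFP-PRO-GFP reporter HT1080 cells | dosing = 20 µM single dose, 1% DMSO | timing = overnight cell settling, then overnight compound exposure, 37 °C, 5% CO2 | read-out basis = GFP/RFP fluorescence ratio | controls = DMSO and RFP-L50D-GFP cell wells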
ADAM17 inh: ADAM17 inhibition, QFRET primary screen; AID 720648; P78536; inhibition, % at 6.95 µM; recombinant ADAM17, EDANS/DABCYL FRET peptide cleavage; 0.83% of 370,000 active;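 active = inhibition above the mean of compounds lying between control limits plus 3 SD, set per campaign, cut at about 8.5% in these data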;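 also: 0% = DMSO-only wells as the low control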
Target sequence (P78536 215-824 limits assumed): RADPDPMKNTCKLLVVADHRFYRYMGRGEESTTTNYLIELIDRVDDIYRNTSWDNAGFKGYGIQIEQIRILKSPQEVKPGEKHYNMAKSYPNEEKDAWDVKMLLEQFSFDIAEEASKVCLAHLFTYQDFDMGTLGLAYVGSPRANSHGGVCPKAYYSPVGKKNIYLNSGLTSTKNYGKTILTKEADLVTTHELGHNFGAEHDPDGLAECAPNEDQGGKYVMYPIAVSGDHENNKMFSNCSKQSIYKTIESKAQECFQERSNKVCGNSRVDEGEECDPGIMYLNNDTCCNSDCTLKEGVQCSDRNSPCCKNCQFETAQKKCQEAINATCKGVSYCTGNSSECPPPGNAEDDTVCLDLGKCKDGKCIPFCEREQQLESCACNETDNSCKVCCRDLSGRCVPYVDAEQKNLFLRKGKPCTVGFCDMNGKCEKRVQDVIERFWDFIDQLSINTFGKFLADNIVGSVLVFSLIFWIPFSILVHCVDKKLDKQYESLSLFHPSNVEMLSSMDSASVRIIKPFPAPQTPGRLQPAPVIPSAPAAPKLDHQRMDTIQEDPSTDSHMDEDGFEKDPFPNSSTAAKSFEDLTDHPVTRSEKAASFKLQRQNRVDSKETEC
ADAM10 inh: inhibits human ADAM10; 0.62% of 370,000 active; inhibition, % at 7 µM; recombinant ADAM10, EDANS/DABCYL FRET peptide cleavage, 3 h; O14672;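 active = inhibition above a per-campaign cutoff equal to the mean of compounds falling between control-based bounds plus 3 SD, cut at about 20% in these data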;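 also: 0% = DMSO wells while the 100% control is not disclosed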
SKN-1 inh: C. elegans SKN-1 inhibition | C. elegans VP596 Pgst-4::GFP/RFP ratio, acrylamide-induced, 24 h | inhibition, % at 21.8 µM | 0.49% of 360,000 active;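 active = interference check ratio from 0.5 to 1.5 plus GFP to RFP signal ratio inhibition reaching or exceeding a fixed threshold, cut at about 30% in these data, passing the limit was not always enough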
The depositor's hits bear a star; i = inactive; / = no result shown.

SMILES	MPTP inh	GRIN3A LBD mod	MT1-MMP act inh	ADAM17 inh	ADAM10 inh	SKN-1 inh
CC(Sc1n[nH]c(-c2cccs2)n1)C(=O)Nc1ccccc1F (stereo not drawn)	0	2	-2	3	-2	-6
COc1ccc(NC(=O)c2cc(-c3cc(Cl)ccc3O)n[nH]2)c(OC)c1	1	31*	4	1	4	12
CCOC(=O)c1ccc(NC(=O)CSc2nc3c(c(=O)n2-c2ccccc2OC)SCC3)cc1	-1	-6	-4	-1	-14	5
CCc1nnc(NC(=O)C2CCCN2C(=O)Nc2ccccc2)s1 (stereo not drawn)	0	-1	-2	0	-1	-2
O=S(=O)(NCc1ccc(F)cc1)c1cc(Br)ccc1Br	2	-29	0	2	3	13
COc1cc(C(=O)N2C[C@H]3CC[C@H]2C3)ccc1OC1CCN(C(C)=O)CC1	3	13*	-1	0	4	1
COc1ccc(C(=O)c2sc(Nc3cccc(OC)c3)c(C(=O)Nc3cccc(C)c3C)c2N)cc1	11	5	1	1	9	-13
Cc1ccc(NC(=O)CSc2nc(=O)n3cc(C)ccc3n2)c(C)c1	-3	-1	4	-4	-12	17
Cc1cc(C(N)=O)c2cc(Br)ccc2n1	1	13*	-2	-4	4	-5
S=c1[nH]c2cc3ccccc3cc2[nH]1	5	26*	4	-4	-4	-2
COc1ccccc1NC(=O)c1ccc(CN2CCOCC2)cc1	-2	0	4	3	-8	36*
COc1cccc(NC(=O)c2cccs2)c1	-1	26*	0	-2	1	-2
CC1O[C@@H](OC2C(O)C(O)C(CO)O[C@H]2OC2C[C@]3(C)C(CC(O)C4[C@@H]([C@]5(C)CC[C@@H](C(C)(C)O)O5)CC[C@]43C)[C@@]3(C)CCC(O)C(C)(C)C23)C(O)C(O)C1O (stereo partly drawn)	10	-2	2	-4	-5	-2
COc1ccc(Nc2nc(Cl)nc(Nc3ccc(OC)cc3)n2)cc1	1	17*	-2	2	1	4
CCCCCOc1ccc(CSCCNC(=S)Nc2ccccc2)cc1	11	-16	-4	-3	-12	-6
CCCCNC(=S)N(C)/N=C/c1c(F)c(F)c(F)c(F)c1F	3	20*	-5	0	1	-4
O=C(Nc1ccc2c(c1)CN(C(=O)Nc1ccc(F)cc1)CC2)c1ccccn1	3	/	-3	2	2	38*
CSc1cccc(NC(=O)c2cccc3cccnc23)c1	-2	-16	-3	6	19	65*
Cc1ccc(S(=O)(=O)c2c(N)n(NC(=O)c3ccccc3C)c3nc4ccccc4nc23)cc1	11	11*	-1	-312	i	-6
C=CCn1ccc2c([N+](=O)[O-])cccc2c1=O	-1	-3	1	-2	-1	7
CN(C)c1ccc(N/C=C/C(=O)c2ccco2)cc1	1	-1	6	-6	3	39*
CC(=O)NC(Cc1ccccc1)C(=O)NC1CCN(C(=O)NCc2ccccc2)CC1 (stereo not drawn)	0	0	-2	-1	-4	-6
CC(C)Oc1ccc(C(=O)Nc2ccc([N+](=O)[O-])cc2)cc1	23	1	0	-3	7	3
CCOC(=O)NCc1ccc2c(c1)cc(C)n2C	8	1	33	-7	-20	52*
O=C1NN(c2ccccc2)C(=O)/C1=C\c1ccc(-c2cc([N+](=O)[O-])ccc2O)o1	17	23*	17	2	8	4
CCCOc1cccc(C(=O)Nc2cccc(NC(=O)c3ccco3)c2)c1	0	7	9	1	1	8
O=C(O)c1ccc(S(=O)(=O)NN=Cc2c[nH]c3ccccc23)cc1	2	/	-5	-4	-21	15
COc1ccc(NC(=O)CSc2nnc(-c3ccc(F)cc3)o2)cn1	-2	-1	-1	-5	-9	0
COc1ccc(S(=O)(=O)NCCc2c[nH]c3ccc(Cl)cc23)cc1	0	35*	1	4	4	17
